From ChEMBL document CHEMBL1144067, “Cancer chemopreventive agents (antitumor-promoters) from Ajuga decumbens” (J Nat Prod, 1999)

How the values were obtained:
Raji [1] = assay: Inhibition of 12-O-tetradecanoylphorbol-13-acetate induced EBV-early antigen activation in human Raji cells at 500 molar ratio relative to control; format: cell-based; conditions: human gammaherpesvirus 4
In short: (§1)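 Raji cells in RPMI-1640 treated 48 h at 37 °C with n-butyric acid (4 mmol), TPA (32 pmol = 20 ng/mL) and test agent at 10, 100, 500 or 1000 mol ratio/TPA (0.32–32 nmol). EA-positive cells in smears detected by indirect immunofluorescence; induction expressed relative to TPA positive control (100%), n = 3, ±S.D.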

[2] = Cytotoxicity against human Raji cells assessed as cell viability at 1000 molar ratio after 48 hrs; format: cell-based; conditions: read-out: Activity
In short: (§2)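 Raji cells (EBV genome-carrying, Burkitt's lymphoma-derived) grown in RPMI-1640 and incubated 48 h at 37 °C with 4 mmol n-butyric acid, 32 pmol TPA (20 ng/mL) and test agent at 10–1000 mol ratio/TPA (0.32–32 nmol). Viability given as percentage of Raji cells; n = 3, ±S.D.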

Raji [3] = assay: Inhibition of 12-O-tetradecanoylphorbol-13-acetate induced EBV-early antigen activation in human Raji cells at 1000 molar ratio relative to control; format: cell-based; conditions: human gammaherpesvirus 4; in short: as §1
[4] = Cytotoxicity against human Raji cells assessed as cell viability at 10 molar ratio after 48 hrs; format: cell-based; conditions: read-out: Activity; in short: as §2
[5] = Cytotoxicity against human Raji cells assessed as cell viability at 500 molar ratio after 48 hrs; format: cell-based; conditions: read-out: Activity; in short: as §2
Raji [6] = assay: Inhibition of 12-O-tetradecanoylphorbol-13-acetate induced EBV-early antigen activation in human Raji cells at 100 molar ratio relative to control; format: cell-based; conditions: human gammaherpesvirus 4; in short: as §1
[7] = Cytotoxicity against human Raji cells assessed as cell viability at 100 molar ratio after 48 hrs; format: cell-based; conditions: read-out: Activity; in short: as §2
Raji [8] = assay: Inhibition of 12-O-tetradecanoylphorbol-13-acetate induced EBV-early antigen activation in human Raji cells at 10 molar ratio relative to control; format: cell-based; conditions: human gammaherpesvirus 4; in short: as §1
Mus musculus [9] = assay: Inhibition of DMBA-induced/TPA-promoted carcinogenesis in mouse assessed as number of skin papillomas per mouse at 85 nmol administered twice weekly after 1 week of initiation for 10 weeks; format: functional
In short: (§3)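 Female SPF ICR mice, 6 weeks old, 15 per group, backs shaved; single topical DMBA initiation (100 μg, 390 nmol) in 0.1 mL acetone. From 1 week after, promotion with TPA 1.7 nmol twice weekly, plus 85 nmol test agent. Papilloma incidence and number per mouse monitored weekly for 20 weeks.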

Mus musculus [10] = assay: Inhibition of DMBA-induced/TPA-promoted carcinogenesis in mouse assessed as number of mouse bearing papillomas at 85 nmol administered twice weekly after 1 week of initiation for 8 weeks; format: functional; set-up: scale not given: the % may be the effect or the level left; in short: as §3
Mus musculus [11] = assay: Inhibition of DMBA-induced/TPA-promoted carcinogenesis in mouse assessed as number of mouse bearing papillomas at 85 nmol administered twice weekly after 1 week of initiation for 17 weeks; format: functional; set-up: scale not given: the % may be the effect or the level left; in short: as §3
Mus musculus [12] = assay: Inhibition of DMBA-induced/TPA-promoted carcinogenesis in mouse assessed as number of mouse bearing papillomas at 85 nmol administered twice weekly after 1 week of initiation for 10 weeks; format: functional; set-up: scale not given: the % may be the effect or the level left; in short: as §3
Mus musculus [13] = assay: Inhibition of DMBA-induced/TPA-promoted carcinogenesis in mouse assessed as number of skin papillomas per mouse at 85 nmol administered twice weekly after 1 week of initiation for 20 weeks; format: functional; in short: as §3

Compound	EBV-EA induction remaining (% of TPA control) (Raji [1])	viability at 48 h, 1000 molar ratio [2]	EBV-EA induction remaining (% of TPA control) (Raji [3])	viability at 48 h, 10 molar ratio [4]	viability at 48 h, 500 molar ratio [5]	EBV-EA induction remaining (% of TPA control) (Raji [6])	viability at 48 h, 100 molar ratio [7]	EBV-EA activation relative to TPA control (Raji [8])	Activity (Mus musculus [9])	Activity (Mus musculus [10])	Activity (Mus musculus [11])	Activity (Mus musculus [12])	Activity (Mus musculus [13])
C/C=C(/C)C(=O)O[C@@H]1CC[C@]2(CO2)[C@]2(COC(C)=O)[C@@H](OC(C)=O)C[C@@H](C)[C@](C)(C[C@H](O)C3=CC(=O)OC3)[C@@H]12	55.8%	50%	0%	> 80%	> 80%	76.3%	> 80%	100%	–	–	–	–	–
CCC1=C(C)C(=O)O[C@@H]([C@](C)(O)[C@H]2CC[C@@]3(O)C4=CC(=O)[C@@H]5C[C@@H](O)[C@@H](O)C[C@]5(C)[C@H]4CC[C@]23C)C1	58.2%	60%	17.5%	> 80%	> 80%	81%	> 80%	100%	–	–	–	–	–
COc1cc(C(=O)O)ccc1O [VANILLIC ACID]	46.2%	60%	0%	> 80%	> 80%	73.9%	> 80%	90.2%	–	–	–	–	–
O=c1cc(-c2ccc(O)cc2)oc2cc(O)cc(O)c12 [APIGENIN]	65.9%	50%	31.5%	> 80%	> 80%	83.7%	> 80%	100%	–	–	–	–	–
C=C(CO)C(CC)C[C@@H](O)[C@@](C)(O)[C@H]1CC[C@@]2(O)C3=CC(=O)[C@@H]4C[C@@H](O)[C@@H](O)C[C@]4(C)[C@H]3CC[C@]12C (some centres undefined)	49.1%	70%	4.6%	> 80%	> 80%	72.6%	> 80%	95.8%	–	–	–	–	–
C[C@@H]1C(=O)O[C@H](C)[C@H]1C[C@@H](O)[C@](C)(O)[C@H]1CC[C@@]2(O)C3=CC(=O)[C@@H]4C[C@@H](O)[C@@H](O)C[C@]4(C)[C@H]3CC[C@]12C [CYASTERONE]	36.2%	70%	0%	> 80%	> 80%	75.2%	> 80%	94.6%	2.5	43%	80%	60%	7
C=C(C)C(C[C@@H](O)[C@@](C)(O)[C@H]1CC[C@@]2(O)C3=CC(=O)[C@@H]4C[C@@H](O)[C@@H](O)C[C@]4(C)[C@H]3CC[C@]12C)C(C)O (some centres undefined) [DECUMBESTERONE]	24.7%	70%	0%	> 80%	> 80%	66%	> 80%	100%	–	–	–	–	–
CC1(C)C[C@H](O)C[C@@]2(C)OC(=O)C=C12 [LOLIOLIDE]	26.8%	60%	5.1%	> 80%	> 80%	59.6%	> 80%	88%	–	–	–	–	–
